What was measured:
Escherichia coli [1] = assay: Antibacterial activity against Escherichia coli 700728 after 18 hrs; format: functional; details: Escherichia coli, 700728, 18 h
Procedure, shortened: (§1)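 Broth microdilution in Nutrient Broth No. 2; stocks in ethanol diluted to 0.01–128 µg/ml (triclosan) or 0.25–256 µg/ml (glycosides). Overnight 37 °C NB2 cultures diluted 1 in 10^4 in saline and added to the dilutions. Incubation at 37 °C with agitation, OD read every 15 min; MIC is the lowest concentration preventing any OD rise after 18 h.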

[2] = test system: Salmonella enterica subsp. enterica serovar Abony; assay: Antibacterial activity against Salmonella enterica subspecies enterica serotype Abony NCTC 6017 after 18 hrs; format: functional; details: NCTC 6017, 18 h; procedure, shortened: as §1
Staphylococcus aureus [3] = assay: Antibacterial activity against Staphylococcus aureus ATCC 6538P after 18 hrs; format: functional; procedure, shortened: as §1
[4] = Antibacterial activity against Salmonella enterica subspecies enterica serotype Arizonae OCC 706 after 18 hrs; format: functional, Salmonella enterica subsp. enterica serovar Arizonae; details: OCC 706, 18 h; procedure, shortened: as §1
Salmonella enteritidis = assay: Antibacterial activity against Salmonella enterica subspecies enterica serotype Enteritidis 13076 after 18 hrs; format: functional, Salmonella enterica subsp. enterica serovar Enteritidis; details: Salmonella enterica, 13076, 18 h; procedure, shortened: as §1
Staphylococcus aureus [5] = assay: Antibacterial activity against Staphylococcus aureus ATCC 9144 after 18 hrs; format: functional; details: ATCC 9144, 18 h; procedure, shortened: as §1
[6] = test system: Staphylococcus epidermidis; assay: Antibacterial activity against Staphylococcus epidermidis 155 after 18 hrs; format: functional; details: Staphylococcus epidermidis, 155, 18 h; procedure, shortened: as §1
Bacillus subtilis = assay: Antibacterial activity against Bacillus subtilis NCTC 10073 after 18 hrs; format: functional; details: NCTC 10073, 18 h; procedure, shortened: as §1
Bacillus cereus = assay: Antibacterial activity against Bacillus cereus ATCC 14579 after 18 hrs; format: functional; details: ATCC 14579, 18 h; procedure, shortened: as §1
Staphylococcus aureus [7] = assay: Antibacterial activity against Staphylococcus aureus OCC 106 after 18 hrs; format: functional; details: OCC 106, 18 h; procedure, shortened: as §1
Staphylococcus aureus [8] = assay: Antibacterial activity against Staphylococcus aureus ATCC 29213 after 18 hrs; format: functional; details: ATCC 29213, 18 h; procedure, shortened: as §1
Klebsiella aerogenes [9] = assay: Antibacterial activity against Enterobacter aerogenes ATCC 13048 after 18 hrs; format: functional; details: ATCC 13048, 18 h; procedure, shortened: as §1
Serratia marcescens = assay: Antibacterial activity against Serratia marcescens OCC 217 after 18 hrs; format: functional; details: OCC 217, 18 h; procedure, shortened: as §1
Proteus mirabilis = assay: Antibacterial activity against Proteus mirabilis ATCC 12453 after 18 hrs; format: functional; details: ATCC 12453, 18 h; procedure, shortened: as §1
Escherichia coli [10] = assay: Antibacterial activity against Escherichia coli OCC 122 after 18 hrs; format: functional; details: OCC 122, 18 h; procedure, shortened: as §1
Hafnia alvei = assay: Antibacterial activity against Hafnia alvei 13337 after 18 hrs; format: functional; details: Hafnia alvei, 13337, 18 h; procedure, shortened: as §1
Cronobacter sakazakii = assay: Antibacterial activity against Cronobacter sakazakii 29544 after 18 hrs; format: functional; details: Cronobacter sakazakii, 29544, 18 h; procedure, shortened: as §1
Streptococcus pneumoniae [11] = assay: Antibacterial activity against Streptococcus pneumoniae 6305 after 18 hrs; format: functional; details: Streptococcus pneumoniae, 6305, 18 h
Procedure, shortened: (§2)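 Broth microdilution in Nutrient Broth No. 2. Ethanol stocks were diluted in broth to 0.01–128 µg/ml for triclosan and 0.25–256 µg/ml for glycosides. Overnight 37°C NB2 cultures were diluted 1 in 10^4 in saline and added to the wells. Plates were incubated at 37°C with OD read every 15 min after agitation. MIC was the lowest concentration giving no OD increase at 18 h.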

Escherichia coli [12] = assay: Antibacterial activity against Escherichia coli ATCC 35218 after 18 hrs; format: functional; details: ATCC 35218, 18 h; procedure, shortened: as §1
Streptococcus viridans = assay: Antibacterial activity against Streptococcus viridans OCC 234 after 18 hrs; format: functional; details: OCC 234, 18 h; procedure, shortened: as §2
Citrobacter freundii [13] = assay: Antibacterial activity against Citrobacter freundii OCC 851 after 18 hrs; format: functional; details: OCC 851, 18 h; procedure, shortened: as §1
[14] = test system: Staphylococcus saprophyticus; assay: Antibacterial activity against Staphylococcus saprophyticus ATCC 15305 after 18 hrs; format: functional; details: ATCC 15305, 18 h; procedure, shortened: as §2
[15] = Antibacterial activity against Salmonella enterica subspecies enterica serotype Nottingham NCTC 7832 after 18 hrs; format: functional, Salmonella enterica subsp. enterica serovar Nottingham; details: NCTC 7832, 18 h; procedure, shortened: as §1
Staphylococcus aureus [16] = assay: Antibacterial activity against Staphylococcus aureus ATCC 25923 after 18 hrs; format: functional; details: ATCC 25923, 18 h; procedure, shortened: as §1
Escherichia coli [17] = assay: Antibacterial activity against Escherichia coli ATCC 10536 after 18 hrs; format: functional; details: ATCC 10536, 18 h; procedure, shortened: as §1
[18] = Antibacterial activity against Enterobacter cloacae ATCC 13047 after 18 hrs; format: functional, Enterobacter cloacae subsp. cloacae; details: ATCC 13047, 18 h; procedure, shortened: as §1
Aeromonas hydrophila = assay: Antibacterial activity against Aeromonas hydrophila OCC 778 after 18 hrs; format: functional; details: OCC 778, 18 h; procedure, shortened: as §1
[19] = test system: Staphylococcus epidermidis; assay: Antibacterial activity against Staphylococcus epidermidis ATCC 12228 after 18 hrs; format: functional; details: ATCC 12228, 18 h; procedure, shortened: as §1
[20] = test system: Staphylococcus haemolyticus; assay: Antibacterial activity against Staphylococcus haemolyticus OCC 2223 after 18 hrs; format: functional; details: OCC 2223, 18 h; procedure, shortened: as §2
Escherichia coli [21] = assay: Antibacterial activity against Escherichia coli ATCC 8739 after 18 hrs; format: functional; details: ATCC 8739, 18 h; procedure, shortened: as §1
[22] = test system: Staphylococcus epidermidis; assay: Antibacterial activity against Staphylococcus epidermidis ATCC 14990 after 18 hrs; format: functional; details: ATCC 14990, 18 h; procedure, shortened: as §1
[23] = Antibacterial activity against Salmonella enterica subspecies enterica serotype Infantis OCC 2133 after 18 hrs; format: functional, Salmonella enterica subsp. enterica serovar Infantis; details: OCC 2133, 18 h; procedure, shortened: as §1
Staphylococcus aureus [24] = assay: Antibacterial activity against Staphylococcus aureus OCC 104 after 18 hrs; format: functional; details: OCC 104, 18 h; procedure, shortened: as §1
Salmonella typhimurium = assay: Antibacterial activity against Salmonella enterica subspecies enterica serotype typhimurium ATCC 14028 after 18 hrs; format: functional, Salmonella enterica subsp. enterica serovar Typhimurium; details: ATCC 14028, 18 h; procedure, shortened: as §1
Enterococcus faecalis [25] = assay: Antibacterial activity against Enterococcus faecalis ATCC 29212 after 18 hrs; format: functional; details: ATCC 29212, 18 h; procedure, shortened: as §1
Streptococcus pyogenes = assay: Antibacterial activity against Streptococcus pyogenes ATCC 19615 after 18 hrs; format: functional; details: ATCC 19615, 18 h; procedure, shortened: as §2
Escherichia hermannii = assay: Antibacterial activity against Escherichia hermannii 33650 after 18 hrs; format: functional; details: Atlantibacter hermannii, 33650, 18 h; procedure, shortened: as §1
Escherichia coli [26] = assay: Antibacterial activity against Escherichia coli ATCC 25922 after 18 hrs; format: functional; details: ATCC 25922, 18 h; procedure, shortened: as §1
Streptococcus pneumoniae [27] = assay: Antibacterial activity against Streptococcus pneumoniae ATCC 49619 after 18 hrs; format: functional; details: ATCC 49619, 18 h; procedure, shortened: as §2
Escherichia coli [28] = assay: Antibacterial activity against Escherichia coli NCTC 13216 after 18 hrs; format: functional; details: NCTC 13216, 18 h; procedure, shortened: as §1
[29] = Antibacterial activity against Salmonella enterica subspecies enterica serotype Virchow NCTC 5742 after 18 hrs; format: functional, Salmonella enterica subsp. enterica serovar Virchow; details: NCTC 5742, 18 h; procedure, shortened: as §1
[30] = Antibacterial activity against Salmonella enterica subspecies enterica serotype Pullorum OCC 273 after 18 hrs; format: functional, Salmonella enterica subsp. enterica serovar Pullorum; details: OCC 273, 18 h; procedure, shortened: as §1
[31] = Antibacterial activity against Salmonella enterica subspecies enterica serotype Indiana OCC 597 after 18 hrs; format: functional, Salmonella enterica subsp. enterica serovar Indiana; details: OCC 597, 18 h; procedure, shortened: as §1
Enterococcus faecium = assay: Antibacterial activity against Enterococcus faecium ATCC 19434 after 18 hrs; format: functional; details: ATCC 19434, 18 h; procedure, shortened: as §1
Streptococcus agalactiae = assay: Antibacterial activity against Streptococcus agalactiae OCC 182 after 18 hrs; format: functional; details: OCC 182, 18 h; procedure, shortened: as §2
Staphylococcus aureus [32] = assay: Antibacterial activity against Staphylococcus aureus ATCC 6538 after 18 hrs; format: functional; details: ATCC 6538, 18 h; procedure, shortened: as §1
Enterococcus faecalis [33] = assay: Antibacterial activity against Enterococcus faecalis ATCC 33186 after 18 hrs; format: functional; details: ATCC 33186, 18 h; procedure, shortened: as §1
Klebsiella pneumoniae [34] = assay: Antibacterial activity against Klebsiella pneumoniae ATCC 10031 after 18 hrs; format: functional; details: ATCC 10031, 18 h; procedure, shortened: as §1
[35] = Antibacterial activity against Salmonella enterica subspecies enterica serotype Poona NCTC 4840 after 18 hrs; format: functional, Salmonella enterica subsp. enterica serovar Poona; details: NCTC 4840, 18 h; procedure, shortened: as §1
Escherichia coli [36] = assay: Antibacterial activity against Escherichia coli ATCC 11775 after 18 hrs; format: functional; procedure, shortened: as §1
Proteus vulgaris = assay: Antibacterial activity against Proteus vulgaris OCC 195 after 18 hrs; format: functional; details: OCC 195, 18 h; procedure, shortened: as §1
[37] = Antibacterial activity against Salmonella enterica subspecies enterica serotype Dublin OCC 627 after 18 hrs; format: functional, Salmonella enterica subsp. enterica serovar Dublin; details: OCC 627, 18 h; procedure, shortened: as §1
Klebsiella pneumoniae [38] = assay: Antibacterial activity against Klebsiella pneumoniae ATCC 13883 after 18 hrs; format: functional; details: ATCC 13883, 18 h; procedure, shortened: as §1
Citrobacter freundii [39] = assay: Antibacterial activity against Citrobacter freundii 8090 after 18 hrs; format: functional; details: Citrobacter freundii, 8090, 18 h; procedure, shortened: as §1
Pseudomonas aeruginosa = assay: Antibacterial activity against Pseudomonas aeruginosa ATCC 27853 after 18 hrs; format: functional; details: ATCC 27853, 18 h; procedure, shortened: as §1
Klebsiella aerogenes [40] = assay: Antibacterial activity against Klebsiella aerogenes NCTC 8167 after 18 hrs; format: functional; details: NCTC 8167, 18 h; procedure, shortened: as §1
Staphylococcus aureus [41] = assay: Antibacterial activity against Staphylococcus aureus NCTC 13758 after 18 hrs; format: functional; details: NCTC 13758, 18 h; procedure, shortened: as §1

Measured: MIC

O[C@@H]1[C@H](Oc2cc(Cl)ccc2Oc2ccc(Cl)cc2Cl)OC[C@@H](O)[C@H]1O
256 µg/mL: Enterococcus faecalis [25] | Enterococcus faecium | Enterococcus faecalis [33]
128 µg/mL: Bacillus subtilis | Bacillus cereus | Klebsiella aerogenes [9] | Cronobacter sakazakii | Streptococcus viridans | [20] | Streptococcus agalactiae | Proteus vulgaris
4 µg/mL: Hafnia alvei | Klebsiella pneumoniae [34] | Klebsiella pneumoniae [38]
8 to 32 µg/mL: Escherichia coli [1] | Escherichia coli [10] | Escherichia coli [12] | Escherichia coli [17] | Escherichia coli [21] | Escherichia coli [26] | Escherichia coli [28] | Escherichia coli [36]
32 µg/mL: Proteus mirabilis | Streptococcus pyogenes | Escherichia hermannii | Klebsiella aerogenes [40]
8 to 16 µg/mL: [6] | [19] | [22]
> 256 µg/mL: Serratia marcescens | Aeromonas hydrophila | Pseudomonas aeruginosa
4 to 8 µg/mL: Staphylococcus aureus [3] | Staphylococcus aureus [5] | Staphylococcus aureus [7] | Staphylococcus aureus [8] | Staphylococcus aureus [16] | Staphylococcus aureus [24] | Staphylococcus aureus [32] | Staphylococcus aureus [41]
16 µg/mL: [18]
64 µg/mL: Streptococcus pneumoniae [11] | Citrobacter freundii [13] | [14] | Streptococcus pneumoniae [27] | Citrobacter freundii [39]
32 to 64 µg/mL: all other assays above

OC[C@H]1O[C@@H](Oc2cc(Cl)ccc2Oc2ccc(Cl)cc2Cl)[C@H](O)[C@@H](O)[C@H]1O
2 µg/mL: Escherichia hermannii
4 µg/mL: Proteus mirabilis | Klebsiella aerogenes [40]
128 µg/mL: Streptococcus pneumoniae [11] | Enterococcus faecalis [25] | Streptococcus pyogenes | Streptococcus pneumoniae [27] | Enterococcus faecalis [33]
0.5 to 32 µg/mL: Escherichia coli [1] | Escherichia coli [10] | Escherichia coli [12] | Escherichia coli [17] | Escherichia coli [21] | Escherichia coli [26] | Escherichia coli [28] | Escherichia coli [36]
256 µg/mL: Bacillus cereus | Streptococcus viridans | Aeromonas hydrophila | Streptococcus agalactiae
2 to 16 µg/mL: [2] | [4] | Salmonella enteritidis | [15] | [23] | Salmonella typhimurium | [29] | [30] | [31] | [35] | [37]
8 µg/mL: Klebsiella aerogenes [9] | Cronobacter sakazakii | Citrobacter freundii [13] | [14] | Proteus vulgaris | Citrobacter freundii [39]
> 256 µg/mL: Serratia marcescens | Enterococcus faecium | Pseudomonas aeruginosa
32 µg/mL: Bacillus subtilis
0.5 µg/mL: all other assays above

Reference: ChEMBL document CHEMBL4325893, “Synthesis and antibacterial profiles of targeted triclosan derivatives” (2019)
